# According to ChEMBL document CHEMBL4118202, “Chiral analogues of (+)-cyclazosin as potent α1B-adrenoceptor selective antagonist” (Bioorg Med Chem, 2018):
# Experiments:
# [1] = target: T1, Alpha-1A adrenergic receptor (Rattus norvegicus) (UniProt P43140); assay: Antagonist activity at alpha1A adrenergic receptor in Wistar rat prostatic rat vas deferens assessed as inhibition of noradrenaline-induced contraction preincubated for 30 mins followed by noradrenaline addition measured after 45 mins in presence of cocaine hydrochloride; assay type: functional
# T1 sequence (whole entry): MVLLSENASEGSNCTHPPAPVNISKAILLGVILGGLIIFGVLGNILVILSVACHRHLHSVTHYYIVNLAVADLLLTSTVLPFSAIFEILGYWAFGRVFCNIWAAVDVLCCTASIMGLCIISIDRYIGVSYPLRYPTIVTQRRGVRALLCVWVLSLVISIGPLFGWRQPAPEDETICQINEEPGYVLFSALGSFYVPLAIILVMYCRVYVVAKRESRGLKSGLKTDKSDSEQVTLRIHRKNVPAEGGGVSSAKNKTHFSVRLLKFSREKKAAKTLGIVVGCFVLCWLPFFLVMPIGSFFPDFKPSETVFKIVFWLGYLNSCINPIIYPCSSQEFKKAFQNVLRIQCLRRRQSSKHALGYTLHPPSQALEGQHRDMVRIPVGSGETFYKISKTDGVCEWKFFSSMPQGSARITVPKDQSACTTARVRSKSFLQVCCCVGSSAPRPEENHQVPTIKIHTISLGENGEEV
# Method in brief: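 Prostatic rat vas deferens, 2 cm portions, held at 0.35 g in Tyrode (pH 7.4, 37 °C, 95% O2/5% CO2). Cocaine 10 μM added 20 min before the agonist. Tissue equilibrated 45 min and primed twice with 10 μM noradrenaline. Isotonic cumulative noradrenaline curves were run before and after 30 min antagonist. pA2 came from Schild plots (≥3 concentrations); otherwise pKB (van Rossum). n ≥ 4.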
# [2] = target: T2, Alpha-1D adrenergic receptor (Rattus norvegicus) (UniProt P23944); assay: Antagonist activity at alpha1D adrenergic receptor in Wistar rat thoracic aorta assessed as inhibition of noradrenaline-induced contraction measured after 30 mins in presence of cocaine hydrochloride and beta-adrenoceptor blocker propranolol hydrochloride; assay type: functional
# T2 sequence (whole entry): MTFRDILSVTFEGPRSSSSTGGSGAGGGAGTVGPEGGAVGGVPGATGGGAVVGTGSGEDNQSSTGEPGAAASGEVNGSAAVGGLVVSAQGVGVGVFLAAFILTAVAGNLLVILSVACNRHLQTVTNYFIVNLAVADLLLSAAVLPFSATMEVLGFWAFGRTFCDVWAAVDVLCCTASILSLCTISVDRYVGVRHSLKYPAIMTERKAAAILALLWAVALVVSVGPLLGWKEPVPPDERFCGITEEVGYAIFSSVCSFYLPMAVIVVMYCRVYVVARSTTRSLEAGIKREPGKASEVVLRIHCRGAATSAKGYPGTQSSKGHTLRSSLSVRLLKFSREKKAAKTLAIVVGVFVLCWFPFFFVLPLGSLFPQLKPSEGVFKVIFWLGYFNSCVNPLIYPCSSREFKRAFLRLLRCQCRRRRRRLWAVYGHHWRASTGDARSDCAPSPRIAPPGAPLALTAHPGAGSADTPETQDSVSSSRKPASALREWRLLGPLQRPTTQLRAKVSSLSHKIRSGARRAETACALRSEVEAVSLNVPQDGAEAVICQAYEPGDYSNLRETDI
# Method in brief: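 Helical thoracic aorta strips, endothelium removed (checked by loss of acetylcholine relaxation), in Krebs at 1 g, equilibrated ≥2 h. Isometric cumulative noradrenaline curves at 1 h intervals; the second served as control, the third followed 30 min antagonist.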
# Homo sapiens [3] = organism: Homo sapiens; assay: Selectivity ratio of compound effect for alpha1B adrenergic receptor (unknown origin) to compound effect for alpha1D adrenergic receptor (unknown origin)
# [4] = target: T3, Alpha-1A adrenergic receptor (Homo sapiens, UniProt P35348); assay: Binding affinity to alpha1A adrenergic receptor (unknown origin)
# T3 sequence (P35348 whole entry): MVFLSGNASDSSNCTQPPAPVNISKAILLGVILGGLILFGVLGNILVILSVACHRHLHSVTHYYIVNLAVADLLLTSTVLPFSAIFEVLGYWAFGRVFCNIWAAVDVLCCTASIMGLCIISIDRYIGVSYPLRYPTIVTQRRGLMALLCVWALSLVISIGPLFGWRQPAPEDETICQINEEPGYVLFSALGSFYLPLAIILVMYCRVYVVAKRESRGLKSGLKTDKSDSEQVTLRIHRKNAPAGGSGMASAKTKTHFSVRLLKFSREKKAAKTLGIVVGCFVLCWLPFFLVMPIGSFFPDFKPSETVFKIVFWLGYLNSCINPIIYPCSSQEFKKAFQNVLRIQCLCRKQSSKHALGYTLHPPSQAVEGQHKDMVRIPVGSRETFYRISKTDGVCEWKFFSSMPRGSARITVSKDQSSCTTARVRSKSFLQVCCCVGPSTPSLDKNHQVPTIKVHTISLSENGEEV
# [5] = target: T4, Alpha-1D adrenergic receptor (Homo sapiens, UniProt P25100); assay: Binding affinity to alpha1D adrenergic receptor (unknown origin)
# T4 sequence (P25100 whole entry): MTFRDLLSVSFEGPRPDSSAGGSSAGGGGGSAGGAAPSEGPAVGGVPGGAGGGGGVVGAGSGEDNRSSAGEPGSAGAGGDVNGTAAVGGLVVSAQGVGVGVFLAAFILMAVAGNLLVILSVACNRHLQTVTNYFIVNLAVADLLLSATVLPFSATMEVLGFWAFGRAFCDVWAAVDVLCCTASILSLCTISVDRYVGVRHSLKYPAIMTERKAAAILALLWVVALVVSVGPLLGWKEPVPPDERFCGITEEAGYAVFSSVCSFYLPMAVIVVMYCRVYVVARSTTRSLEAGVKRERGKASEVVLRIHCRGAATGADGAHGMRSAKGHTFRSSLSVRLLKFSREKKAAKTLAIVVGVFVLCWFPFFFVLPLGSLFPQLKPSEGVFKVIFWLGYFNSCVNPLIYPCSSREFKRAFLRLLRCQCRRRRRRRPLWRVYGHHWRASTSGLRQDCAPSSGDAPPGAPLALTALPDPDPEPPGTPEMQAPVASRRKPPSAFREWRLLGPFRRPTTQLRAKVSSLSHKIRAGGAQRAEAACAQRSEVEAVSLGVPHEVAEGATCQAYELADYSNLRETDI
# Homo sapiens [6] = organism: Homo sapiens; assay: Selectivity ratio of compound effect for alpha1B adrenergic receptor (unknown origin) to compound effect for alpha1A adrenergic receptor (unknown origin)
# Homo sapiens [7] = organism: Homo sapiens; assay: Selectivity ratio of compound effect for alpha1D adrenergic receptor (unknown origin) to compound effect for alpha1A adrenergic receptor (unknown origin)
Structure (SMILES),pKb [1],pKb [2],further results
CCCN(CCC)c1nc(N2CCN(C(=O)c3ccco3)[C@@H]3CCCC[C@@H]32)nc2cc(OC)c(OC)cc12,7.02,,
COc1cc2nc(N3CCN(C(=O)Cc4ccc5ccccc5c4)[C@H]4CCCC[C@H]43)nc(N)c2cc1OC,6.56,,
CCCN(CCC)c1nc(N2CCN(C(=O)c3ccco3)[C@H]3CCCC[C@H]32)nc2cc(OC)c(OC)cc12,5.89,6.22,
"COc1cc2nc(N3CCN(C(=O)C4COc5ccccc5O4)[C@H]4CCCC[C@H]43)nc(N)c2cc1OC (single isomer, unassigned; (-)) [CYCLODOXAZOSIN]",,7.1,Selectivity ratio (Homo sapiens [3]): 3; Ki [4]: 3.39 nM; Ki [5]: 3.89 nM; Selectivity ratio (Homo sapiens [6]): 2; Selectivity ratio (Homo sapiens [7]): 1

# Second part, led by results:
pKb [1],pKb [2],Structure (SMILES),further results
7.17,,COc1cc2nc(N3CCN(C(=O)C(C)(C)C)[C@H]4CCCC[C@H]43)nc(N)c2cc1OC,
7.06,,CCCCCC(=O)N1CCN(c2nc(N)c3cc(OC)c(OC)cc3n2)[C@@H]2CCCC[C@@H]21,
